Data from ChEMBL document CHEMBL1139119, “Anti-mycobacterial activity of a bis-sulfonamide” (2007).
Converted amounts (≈) assume the structure as drawn. The source made the active and inactive calls. No cut-off for these calls is given here.

Tests used:
Type in all cases: functional
[1] = system: Mycolicibacterium smegmatis; experiment: Antimicrobial activity against Mycobacterium smegmatis
[2] = system: Candida albicans; experiment: Antimicrobial activity against Candida albicans
[3] = system: Staphylococcus aureus; experiment: Antimicrobial activity against Staphylococcus aureus
Outline: (§1)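 Overnight bacterial culture diluted 1000-fold into fresh medium the next day, then exposed to compound at five doses (100, 25, 6.25, 1.56, 0.39 μg/mL) in DMSO (final 1% v/v). DMSO-only and ampicillin no-growth controls were included. Incubated overnight at 37 °C in duplicate. Scored as % growth inhibition, averaged over two independent determinations, giving MIC50.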

[4] = system: Vibrio harveyi; experiment: Antimicrobial activity against Vibrio harveyi; outline: as §1
[5] = system: Escherichia coli; experiment: Antimicrobial activity against Escherichia coli
[6] = system: Mycolicibacterium smegmatis; experiment: Growth inhibition of Mycobacterium smegmatis at 25 ug/ml
[7] = system: Mycolicibacterium smegmatis; experiment: Growth inhibition of Mycobacterium smegmatis at 100 ug/ml
[8] = system: Candida albicans; experiment: Growth inhibition of Candida albicans at 25 ug/ml
[9] = system: Candida albicans; experiment: Growth inhibition of Candida albicans at 100 ug/ml

Structure (SMILES) | MIC50 [1] [µg/mL] | Activity [2] | Activity [3] | Activity [4] | further results
NS(=O)(=O)c1ccc(C(=O)NCc2cn(-c3ccc(S(N)(=O)=O)cc3)nn2)cc1 | 100 (≈ 229 µM) | inactive | inactive | inactive | –
NS(=O)(=O)c1ccc(C(=O)O)cc1 [CARZENIDE] | > 100 | inactive | inactive | inactive | –
Nc1ccc(S(N)(=O)=O)cc1 [SULFANILAMIDE] | > 100 | inactive | inactive | inactive | –
CC1(C)S[C@@H]2[C@H](NC(=O)[C@H](N)c3ccccc3)C(=O)N2[C@H]1C(=O)O [AMPICILLIN] | – | – | – | – | MIC50 [5]: 500 µg/mL (≈ 1430 µM); MIC50 [3]: 500 µg/mL (≈ 1430 µM); MIC50 [4]: 500 µg/mL (≈ 1430 µM)
NS(=O)(=O)c1ccc(C(=O)OCc2cn(-c3ccc(S(N)(=O)=O)cc3)nn2)cc1 | < 25 | – | inactive | inactive | MIC50 [2]: 100 µg/mL (≈ 229 µM); inhibition at 25 µg/mL [6]: 68%; inhibition at 100 µg/mL [7]: 92%; inhibition at 25 µg/mL [8]: 36%; inhibition at 100 µg/mL [9]: 49%
C#CCNC(=O)c1ccc(S(N)(=O)=O)cc1 | > 100 | inactive | inactive | inactive | –
[N-]=[N+]=Nc1ccc(S(N)(=O)=O)cc1 | – | inactive | inactive | inactive | –
CN[C@@H]1[C@H](O[C@H]2[C@H](O[C@H]3[C@H](O)[C@@H](O)[C@H](N=C(N)N)[C@@H](O)[C@@H]3N=C(N)N)O[C@@H](C)[C@]2(O)C=O)O[C@@H](CO)[C@H](O)[C@H]1O [STREPTOMYCIN] | 500 (≈ 860 µM) | – | – | – | –
C#CCOC(=O)c1ccc(S(N)(=O)=O)cc1 | > 100 | inactive | inactive | inactive | –
NS(=O)(=O)c1ccc(-n2cc(CO)nn2)cc1 | > 100 | inactive | inactive | inactive | –
